Assay results as given in publication PMC9071996 (RSC Advances, 2019).

Tests used:
Assay type in all cases: cell-based
GES-1 cells = test: MTS cytotoxicity assay, normal GES-1 cells; details: Homo sapiens, GES1, 72 h, read-out: IC50 (μM) GES-1
MDA-MB-231 cells = test: MTS cytotoxicity assay, MDA-MB-231; details: Homo sapiens, MDA-MB-231, 72 h, read-out: IC50 (μM) MBA-MD-231
Outline: (§1)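 MTS viability assay in A549, MDA-MB-231 and RPMI-8226 human cancer cells. All compounds were first screened at 10 and 50 μM. Compounds that crossed a set viability threshold in this screen went on to IC50 determination.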

RPMI-8226 cells = test: MTS cytotoxicity assay, RPMI-8226; details: Homo sapiens, RPMI-8226, 72 h, read-out: IC50 (μM) RPMI-8226
Outline: as §1

A549 cells = test: MTS cytotoxicity assay, A549; details: Homo sapiens, A549, 72 h, read-out: IC50 (μM) A549
Outline: as §1

Compound	IC50 (GES-1 cells) [µM]	IC50 (MDA-MB-231 cells) [µM]	IC50 (RPMI-8226 cells) [µM]	IC50 (A549 cells) [µM]
CC12CCC(c3c(-c4ccccc4Cl)nc(N)nc31)C2(C)C (stereo not shown) [Compound 3d, 4-(2-Chlorophenyl)-8,9,9-trimethyl-5,6,7,8-tetrahydro-5,8-methanoquinazolin-2-amine]	> 50	25.5 ± 0.39	11.4 ± 0.18	16.9 ± 0.5
CC12CCC(c3c(-c4ccc(F)cc4)nc(N)nc31)C2(C)C (stereo not shown) [Compound 3c, 4-(4-Fluorophenyl)-8,9,9-trimethyl-5,6,7,8-tetrahydro-5,8-methanoquinazolin-2-amine]	> 50	12.59 ± 0.04	9.3 ± 0.34	12.63 ± 0.02
CC12CCC(c3c(-c4ccc(O)cc4)nc(N)nc31)C2(C)C (stereo not shown) [Compound 3r, 4-(2-Amino-8,9,9-trimethyl-5,6,7,8-tetrahydro-5,8-methanoquinazolin-4-yl)phenol]	> 50	> 50	> 50	> 50
CC12CCC(c3c(-c4ccccc4O)nc(N)nc31)C2(C)C (stereo not shown) [Compound 3p, 2-(2-Amino-8,9,9-trimethyl-5,6,7,8-tetrahydro-5,8-methanoquinazolin-4-yl)phenol]	> 50	16.3 ± 0.26	> 50	14 ± 0.16
CC12CCC(c3c(-c4cccnc4)nc(N)nc31)C2(C)C (stereo not shown) [Compound 3t, 8,9,9-Trimethyl-4-(pyridin-3-yl)-5,6,7,8-tetrahydro-5,8-methanoquinazolin-2-amine]	> 50	> 50	> 50	> 50
Cc1ccc(-c2nc(N)nc3c2C2CCC3(C)C2(C)C)cc1 (stereo not shown) [Compound 3l, 8,9,9-Trimethyl-4-(p-tolyl)-5,6,7,8-tetrahydro-5,8-methanoquinazolin-2-amine]	> 50	15.68 ± 0.14	13.86 ± 0.09	15.32 ± 0.09
CC12CCC(c3c(-c4cccc(Cl)c4)nc(N)nc31)C2(C)C (stereo not shown) [Compound 3e, 4-(3-Chlorophenyl)-8,9,9-trimethyl-5,6,7,8-tetrahydro-5,8-methanoquinazolin-2-amine]	> 50	23.3 ± 0.44	10.4 ± 0.35	10.63 ± 0.09
CC12CCC(c3c(-c4ccc([N+](=O)[O-])cc4)nc(N)nc31)C2(C)C (stereo not shown) [Compound 3w, 8,9,9-Trimethyl-4-(4-nitrophenyl)-5,6,7,8-tetrahydro-5,8-methanoquinazolin-2-amine]	> 50	6.21 ± 0.14	9.58 ± 0.11	10.84 ± 0.09
CC12CCC(c3c(-c4ccncc4)nc(N)nc31)C2(C)C (stereo not shown) [Compound 3u, 8,9,9-Trimethyl-4-(pyridin-4-yl)-5,6,7,8-tetrahydro-5,8-methanoquinazolin-2-amine]	> 50	> 50	> 50	> 50
CC12CCC(c3c(-c4cccc(F)c4)nc(N)nc31)C2(C)C (stereo not shown) [Compound 3b, 4-(3-Fluorophenyl)-8,9,9-trimethyl-5,6,7,8-tetrahydro-5,8-methanoquinazolin-2-amine]	> 50	28.56 ± 0.26	> 50	24.35 ± 0.01
CN(C)c1ccc(-c2nc(N)nc3c2C2CCC3(C)C2(C)C)cc1 (stereo not shown) [Compound 3v, 4-(4-(Dimethylamino)phenyl)-8,9,9-trimethyl-5,6,7,8-tetrahydro-5,8-methanoquinazolin-2-amine]	> 50	> 50	> 50	> 50
COc1ccccc1-c1nc(N)nc2c1C1CCC2(C)C1(C)C (stereo not shown) [Compound 3m, 4-(2-Methoxyphenyl)-8,9,9-trimethyl-5,6,7,8-tetrahydro-5,8-methanoquinazolin-2-amine]	> 50	> 50	> 50	> 50
COc1cccc(-c2nc(N)nc3c2C2CCC3(C)C2(C)C)c1 (stereo not shown) [Compound 3n, 4-(3-Methoxyphenyl)-8,9,9-trimethyl-5,6,7,8-tetrahydro-5,8-methanoquinazolin-2-amine]	> 50	> 50	> 50	> 50
